Most compounds without a hit are left out; they make up all but 2.5% or so of the library.
ADAM10 inh: human ADAM10 inhibitors, primary screen, biochemical, QFRET, HTS | Disintegrin and metalloproteinase domain-containing protein 10 (Homo sapiens), O14672 | recombinant ADAM10, EDANS/DABCYL FRET peptide cleavage, 3 h | inhibition, % at 7 µM | hit rate 0.62% among 370,000 | AID 720582, 2013;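 active means inhibition above a per-campaign cutoff equal to the mean of compounds falling between control-based bounds plus 3 SD, cut at about 20% in these data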;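 further: 0% = DMSO wells while the 100% control is not disclosed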
GASC-1 inh: inhibitors of GASC-1 histone demethylase, primary screen, biochemical, fluorescence, DELFIA europium; inhibition, % at 2.35 µM; Lysine-specific demethylase 4C (Homo sapiens), Q9H3R0; AID 2099, 2009; hit rate 0.069% among 330,000; GST-JMJD2C(1-420) H3K9me3 demethylation;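 active means more than half of a compound's replicate wells show inhibition beyond 50%, single wells judged on their own value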;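 further: signal counts dimethyl H3K9 product captured on neutravidin plate; 0% = median of DMSO wells and 100% = 0.3 times that DMSO median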
proKLK7 act: proKLK7 zymogen activators, primary screen, biochemical, fluorescence intensity; purified proKLK7, EDANS-DABCYL substrate fluorescence; 100% is mature enzyme control, 0% vehicle; Kallikrein-7 (Homo sapiens), P49862; activation, % at 7 µM; hit rate 0.9% among 370,000;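 active means activation above the mean of all tested compounds plus 3 SD, computed per campaign excluding outliers beyond control limits, cut at about 13% in these data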
NR2E3 ag-1: NR2E3 agonists in two-hybrid cells, primary screen, cell-based, luminescence, CHO-S, Gal4-NCOR/VP16-NR2E3 | luciferase | inhibition of corepressor binding, % at 3.98 µM | hit rate 0.35% among 360,000;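 active means inhibition above the mean of all tested compounds plus 3 SD, cut at about 70% in these data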;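 further: 0% = DMSO with NR2E3 transfected cells and 100% = cells lacking NR2E3 construct; higher means lower luciferase signal from less NR2E3 corepressor binding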
Target sequence (Q9Y5X4 whole entry, looked up, the tested form may be a part): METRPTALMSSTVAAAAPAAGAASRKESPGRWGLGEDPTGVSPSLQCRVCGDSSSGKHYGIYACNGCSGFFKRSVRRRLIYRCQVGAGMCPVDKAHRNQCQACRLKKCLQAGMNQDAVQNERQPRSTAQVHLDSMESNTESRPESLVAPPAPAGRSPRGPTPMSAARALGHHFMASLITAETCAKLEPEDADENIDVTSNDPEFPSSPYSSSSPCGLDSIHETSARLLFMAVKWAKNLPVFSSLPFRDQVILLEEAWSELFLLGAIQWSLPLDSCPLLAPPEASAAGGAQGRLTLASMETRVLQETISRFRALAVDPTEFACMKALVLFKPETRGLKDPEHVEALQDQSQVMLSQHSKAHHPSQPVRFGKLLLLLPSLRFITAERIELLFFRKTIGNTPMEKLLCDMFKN
NR2E3 ag-2: inhibitors of NR2E3-RetCOR corepressor binding, primary screen, NR2E3 agonist project, biochemical, TR-FRET, GST-NR2E3, biotin-RetCOR; Photoreceptor-specific nuclear receptor (Homo sapiens), Q9Y5X4; 1536-well; inhibition of corepressor binding, % at 4.78 µM; hit rate 0.12% among 320,000; AID 2300, 2010;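 active means percent inhibition above the cutoff of mean plus 3 SD of all tested compounds, set per screening campaign, cut at about 20% in these data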;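 further: 0% = DMSO wells and 100% = biotin wells as full block of FRET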
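Material: NR2E3–RetCOR corepressor complex / Incubation: Compound–protein incubation for 5 h at 4 °C / Dosing: compound at 4.8 µM, single dose / Detection: time-resolved FRET / Benchmarks: high control biotin, low control 0.6% DMSO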
ADAM17 inh: ADAM17 inhibitors, primary screen, biochemical, QFRET | inhibition, % at 6.95 µM | AID 720648, 2013 | hit rate 0.83% among 370,000 | recombinant ADAM17, EDANS/DABCYL FRET peptide cleavage;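 active means inhibition above the mean of compounds lying between control limits plus 3 SD, set per campaign, cut at about 8.5% in these data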;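 further: 0% = DMSO-only wells as the low control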
KLK7 act conf: proKLK7 zymogen activators, confirmation, biochemical, fluorescence intensity, triplicate; shares compounds with proKLK7 act; purified proKLK7, EDANS-DABCYL substrate fluorescence; scaled: vehicle 0, mature enzyme 100; activation, % at 7 µM; hit rate 68% among 3,200;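 active means activation, as change over the incubation, above the mean of all tested compounds plus 3 SD, cut at about 13% in these data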
EDANS interfere: EDANS-DABCYL substrate optical interference, artefact control for kallikrein-7 zymogen activator project, biochemical, fluorescence intensity, high throughput; shares compounds with proKLK7 act; no enzyme, 4 h; solvent 0%, active enzyme control 100%; activation, % at 7 µM; hit rate 80% among 3,200;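 active means activation above the all-compound mean plus 3 SD, ignoring values outside control-based bounds, cut at about 4.8% in these data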;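 further: value is the 4 h activation minus the activation read at time zero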
K7 EDANS ctr: counter-screen for kallikrein-7 activators: EDANS-DABCYL interference, dose response; shares compounds with proKLK7 act; EDANS-DABCYL peptide fluorescence interference, no enzyme; EC50, µM; hit rate 20% among 250;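 active means compounds that raise the fluorescence signal in this interference counterscreen, with EC50 at or below 10 µM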;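 further: intact quenched peptide substrate alone read at 355 nm excitation and 520 nm emission; signal is fluorescence gain from T0 to T4 after four hours at room temperature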
The depositor's hits bear a star; i = inactive; . = not tested or not shown.

SMILES	ADAM10 inh	GASC-1 inh	proKLK7 act	NR2E3 ag-1	NR2E3 ag-2	ADAM17 inh	KLK7 act conf	EDANS interfere	others
O=C(CCn1c(=S)[nH]c2cc3c(cc2c1=O)OCO3)NCc1cccc(Cl)c1	-3	4	0	-13	1	-3	.	.
CCCc1cc(NCCN(C)C)n2c(nc3ccccc32)c1C#N	i	7	57*	16	-2	i	20*	6.5*	K7 EDANS ctr=>70
CCOC(=O)c1[nH]c2cc(OC)c(OC)cc2c1N	-73	5	13*	-3	-9	-16	30*	31*
CCN(CC)C(=O)[C@H]1C[C@H](CC(=O)NCCc2ccccn2)C(=O)N2CCc3c([nH]c4cc(-c5ccco5)ccc34)[C@]12C	i	.	147*	-67	.	-151	64*	79*
Cc1nn(-c2cccc(Cl)c2)c2c1C(c1ccncc1)C(C#N)=C(N)O2 (stereo unspecified)	4	151	0	1	2	-4	.	.
COc1ccccc1-c1coc2c(CN3CCCC(C)C3)c(O)ccc2c1=O (stereo unspecified)	i	-28	40*	-22	5	i	65*	62*
Cc1nc(SCC(=O)N2CCN(c3ccccn3)CC2)c(C#N)c(C)c1C	-8	-3	0	-9	.	-4	.	.
Cc1ccc2nc(N3CCN(CCO)CC3)nc(-c3ccccc3)c2c1	-255	-20	21*	-9	2	-92	6	4.1*
Cc1noc(C)c1S(=O)(=O)N1CCCC(C(=O)NCc2ccccc2Cl)C1 (stereo unspecified)	-2	-9	1	-4	2	-4	.	.
Cc1cc(=O)oc2c(CN3CCOCC3)c(O)ccc12	i	.	100*	-37	.	i	74*	65*
CCOC(=O)[C@]12CCCCC/C=C\1N(CCc1ccc(Cl)cc1)C(=O)[C@H]2CC(=O)N1CCN(C(=O)C2CC2)CC1	6	.	0	.	.	5	.	.
O=C(O)c1cc(-c2ccc(-c3ccc(F)cc3)o2)nc2ccccc12	-328	-18	33*	-69	0	-111	65*	76*
N#Cc1cnn2c(-c3ccc(Cl)cc3Cl)ccnc12	i	-13	20*	-15	-4	-227	21*	22*
CCCCCC(=O)Nc1c(-c2ccc(OC)cc2)c(=O)c2ccccc2n1C	-436	2	17*	-25	-1	-141	3	1
Cc1coc2c1c(C)cc1oc(=O)c(CC(=O)NCC(=O)NCC(=O)O)c(C)c12	i	0	10	19	.	-319	.	.
CN(C)CCNc1oc(-c2ccccc2F)nc1C#N	i	1	57*	-23	-1	-209	30*	33*
COc1cc2cc(C(c3nnnn3C(C)(C)C)N3CCc4ccccc4C3)c(=O)[nH]c2cc1OC (stereo unspecified)	-392	1	25*	0	0	-135	5	2
CN(C(=O)CN1C(=O)c2cccc(N)c2C1=O)C1CCCCC1	i	1	109*	-17	-1	-151	74*	76*
COc1ccc(NC(=O)C2Cc3c(-c4ccncc4)ccnc3O2)cc1OC (stereo unspecified)	-12	.	0	-6	.	-2	.	.
O=C(NCCCc1ccccc1)C1CCN(c2nc(-c3ccc(Br)cc3)cs2)CC1	4	.	.	.	.	2	.	.
